Screens (PubChem BioAssay)
TRPC6 inh: inhibitors of mouse TRPC6 channel; HEK293-TRPC6, membrane potential dye, ACh-evoked depolarization; hits give low values; B-score at 10 µM; 310,000 tested, 1.1% active;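 active means B-score under library mean minus 3 SD, initial fluorescence not abnormally high, positive integrated signal ratio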;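 further: B-score derived from integrated fluorescence ratio over the kinetic read; more negative B-score means stronger inhibition of depolarization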
TRPC4 PAM: allosterically enhances the mouse TRPC4 cation channel; Q9QUQ5; HEK293 TRPC4beta/mu-opioid, DAMGO EC20, Fluo-4 Ca2+ flux; hits give high values; B-score at 10 µM; 310,000 tested, 0.42% active;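 active means B-score of calcium response area above 5 SD of library B-scores, with initial fluorescence ratio within 5 SD of library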;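 further: B-score of integrated fluorescence ratio over time as area under calcium response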
TRPC6 activator: mouse TRPC6 channel activation. Q61143. HEK293-TRPC6 membrane potential dye fluorescence; hits give high values. B-score at 10 µM. 310,000 tested, 0.13% active. AID 2550;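 active means B-score of the integrated fluorescence ratio above library mean plus 3 SD, and starting fluorescence ratio within library mean plus 5 SD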;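 further: higher score means more depolarization so channel activation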
TRPC4 act: TRPC4 (mouse) channel activation; AID 2237; Q9QUQ5; B-score at 10 µM; HEK293 TRPC4beta/mu-opioid, Fluo4 calcium fluorescence; hits give high values; 310,000 tested, 0.49% active;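 active means B-score above 5 SD of library B-scores, and initial fluorescence ratio not above library mean plus 5 SD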;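 further: positive B-score marks a calcium rise read as TRPC4 activation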
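Incubation: 45 min room-temperature Fluo4 loading, 110 s read / System: HEK293 cells stably co-expressing mouse TRPC4beta and mu-opioid receptor / Signal: Fluo4 fluorescence, kinetic / Control set: buffer (low) and maximal DAMGO (high) / Measure: integrated baseline-normalised fluorescence ratio, converted to per-well B score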
TRPC4 inh: inhibitors of mouse TRPC4 channel; Q9QUQ5; HEK293 TRPC4beta/mu-opioid, DAMGO-evoked Fluo4 calcium flux; hits give low values; B-score at 10 µM; 300,000 tested, 0.39% active; AID 2247;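 active means B-score over 3 SD under the library average, no early fluorescence shift, positive overall ratio signal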
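Material: HEK293 cells with stable TRPC4beta plus mu-opioid receptor expression / Probe or stimulus: DAMGO in two steps, submaximal then maximal / Compound: single concentration per test compound / Technique: kinetic Fluo4 fluorescence imaging of calcium influx / Read-out: per-well B score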
Kir21 block: inhibitors of mouse Kir2.1 inward-rectifier potassium channel; HEK293-Kir2.1, FluxOR thallium flux fluorescence; hits give low values; B-score at 10 µM; 310,000 tested, 0.85% active; AID 1672;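 active means fluorescence ratio B-score at or below minus 3 SD of library scores, with starting-brightness B-score within 2 SD, cut at about -4.2 in these data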;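 further: channel flux triggered by added potassium and thallium sulfate stimulus; B-score of peak minus minimum fluorescence over baseline after thallium stimulus; more negative B-score means stronger Kir2.1 block with less thallium influx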
Target sequence (P35561 whole entry, looked up): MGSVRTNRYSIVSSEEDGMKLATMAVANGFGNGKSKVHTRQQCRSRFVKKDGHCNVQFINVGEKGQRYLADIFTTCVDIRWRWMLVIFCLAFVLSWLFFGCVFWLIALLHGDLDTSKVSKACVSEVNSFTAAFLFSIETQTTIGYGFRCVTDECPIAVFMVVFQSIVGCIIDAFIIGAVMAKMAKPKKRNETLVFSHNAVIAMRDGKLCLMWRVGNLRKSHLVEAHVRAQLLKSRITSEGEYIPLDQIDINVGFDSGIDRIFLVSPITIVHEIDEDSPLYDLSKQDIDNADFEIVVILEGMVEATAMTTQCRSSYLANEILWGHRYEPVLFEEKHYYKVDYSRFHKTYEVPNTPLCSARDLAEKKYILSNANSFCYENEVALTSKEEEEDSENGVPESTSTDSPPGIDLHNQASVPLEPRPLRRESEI
* marks the source's active call; other numbers are inactive results; i = inactive. Only some compounds are listed: those with a hit (about 2.9% of all), similar ones and a draw of the others.

SMILES | TRPC6 inh | TRPC4 PAM | TRPC6 activator | TRPC4 act | TRPC4 inh | Kir21 block
CCn1c(N2CCN(Cc3ccc([N+](=O)[O-])cc3)CC2)nc2ccccc21 | i | 12* | i | 124* | i | 1.1
COc1ccccc1OCC(=O)Nc1cc(S(=O)(=O)N2CCCCC2)ccc1N1CCCCC1 | i | i | i | i | i | 0.18
c1ccc(CC2CCCNC2)cc1 (configuration not stated) | i | i | i | 90* | i | -0.17
Cc1ccc(S(=O)(=O)NCC2COc3ccccc3O2)cc1 (configuration not stated) | i | i | i | i | i | -1.9
Cc1ccc(Sc2ccc(CO)cc2[N+](=O)[O-])cc1 | i | i | i | i | -7* | 0.91
CCn1c(N2CCN(C(=S)Nc3ccc(OC)cc3)CC2)nc2ccccc21 | i | i | i | 52* | i | -0.04
Nc1c2c(nc3ccc(Br)cc13)N(C1CCCCC1)CC2 | -7.4* | i | 18* | i | i | -0.18
Cc1ccc(CCNC(=O)C2CCN(S(=O)(=O)c3ccc4c(c3)NC(=O)CO4)CC2)cc1 | i | i | i | i | i | 0.01
Cc1cc(C)n(-c2nc(NCCN(C)C)c3c4c(sc3n2)CCCC4)n1 | i | i | i | i | i | -3.6
Cc1nnc(NC(=O)CSc2nccn2Cc2ccc(F)cc2)s1 | i | i | i | i | i | 0.42
O=C(Cc1ccccc1)NCC(=O)OCc1cccc([N+](=O)[O-])c1 | i | i | i | i | i | -2.2
CCN(CC)CCNC(=O)c1cc(-c2cccnc2)nc2ccc(S(=O)(=O)N3CCC(C)CC3)cc12 | i | i | i | i | i | -5.7*
COc1ccccc1-c1c(C)oc2cc(OC(=O)c3ccco3)ccc2c1=O | i | i | i | i | i | -9.2*
O=C1NC(Cc2c[nH]c3ccccc23)C(=O)N1CCOc1ccc(F)cc1 (configuration not stated) | i | i | i | i | i | -5.3*
Cc1ccccc1CN(C)CC(=O)Nc1ccccc1-c1ccccc1 | i | i | i | i | i | -5.6*
Cc1ccccc1CNC(=O)C1CCN(c2nnc(N3CCCC3=O)s2)CC1 | i | i | i | i | i | -0.51
Cc1ccc(N2C(=O)CSC23C(=O)Nc2ccccc23)cc1 (configuration not stated) | i | i | i | i | i | 1.8
CCn1nc([N+](=O)[O-])c(C(C#N)c2nc3cc(C(F)(F)F)ccc3s2)c(Cl)c1=O (configuration not stated) | -11* | i | i | i | i | -5.5*
C(=C/c1ccnc2nc(SC/C=C/c3ccccc3)nn12)/c1ccccc1 | i | i | i | i | i | 0.62
COCCCn1c(SCC(=O)Nc2sc3c(c2C#N)CCCC3)nnc1-c1ccncc1 | i | i | i | i | i | 0.6
CC(C)Oc1ccc(OCCCN2CCCCCC2)cc1 | i | i | i | i | i | -0.14
CCCCN(CC)CCNC(=O)Cn1cc2c(n1)-c1c(oc(C(=O)N3CCCC3)c1C)CC2 | i | i | i | 125* | i | 2.1
O=C(Nc1ccccc1N1CCN(C(=O)c2ccc(Cl)cc2)CC1)c1ccc([N+](=O)[O-])o1 | i | i | i | i | i | -0.14
CCN(CC)CCNC(=O)c1cc2c(=O)n(C)c3ccccc3c2n1C | i | i | i | i | i | 0
CC12CCC(=O)N1C(C(=O)NCCc1ccc(S(N)(=O)=O)cc1)CS2 (configuration not stated) | i | i | i | i | i | 0.28
SMILES | TRPC6 inh | TRPC4 PAM | TRPC6 activator | TRPC4 act | TRPC4 inh | Kir21 block
Cc1cc(OCCCn2ccnc2)ccc1[N+](=O)[O-] | i | 21* | i | 43* | i | -0.71
CN(C)CCCOc1ccc2c(c1)Sc1ccccc1CC2=O | i | i | i | i | i | -4.2*
CCCNC(=S)N1CCN(C(c2ccccc2)c2ccccc2)CC1 | i | i | i | i | i | -0.08
O=C(NCCS(=O)(=O)N1CCN(c2ccccc2F)CC1)c1ccc2c(c1)OCO2 | i | i | i | i | i | -0.01
Cc1cc(N2CCN(C)CC2)nc2ccc(NC(=S)NCCN3CCc4ccccc4C3)cc12 | i | i | i | i | i | -4.7*
CCn1ncc(/C=N/NS(=O)(=O)c2ccc(Cl)cc2)c1C | i | i | i | i | i | 0.68
O=C(OCCCN1CCCC1)C1(c2ccccc2)CCCC1 | i | i | i | i | i | -1.2
CCOC(=O)N(NC(=O)C(O)(CC(C)C)CC(C)C)c1ccccc1 | i | i | i | i | i | -0.15
CC(C)CCN1C(=O)c2ccc(C(=O)Nc3ccc(Br)cc3C(=O)O)cc2C1=O | i | i | i | i | i | 0.55
CC(=Nc1ccc(C)cc1)c1sc2ccccc2c1O | i | i | i | i | -6* | 1.1
Cn1c(CNc2cccc(Cl)c2)nnc1SCC(=O)OC1CCCCC1 | i | i | i | i | i | -4.2*
COc1cccc(N2C(=O)CC(N3CCN(CCN=CC4=C(O)CC(C)(C)CC4=O)CC3)C2=O)c1 (configuration not stated) | i | 16* | i | i | i | 2
CCCCCn1c(=O)[nH]c2cc(C(=O)NCCCN(C)Cc3ccccc3)ccc2c1=O | i | 12* | i | i | i | -2.6
COc1ccc2[nH]c(=O)c(CN(C3CCCCC3)C(c3nnnn3Cc3ccco3)C(C)C)cc2c1 (configuration not stated) | i | i | i | i | i | -3
CCOC(=O)C1CCN(Cc2nc3ccc([N+](=O)[O-])cc3c(=O)n2-c2ccc(OC)cc2OC)CC1 | i | i | i | 59* | i | -2.1
O=C(CCN1CCCCC1)c1ccccc1 | i | i | i | i | i | 0.05
CC1(C)NC(=O)N(CCCCOc2ccc3ccccc3c2Cl)C1=O | i | i | i | i | i | 2
O=C(COc1ccc(Cl)cc1Cl)N1CCN(c2ccccn2)CC1 | i | i | i | i | i | -0.33
COc1ccc(CN=C2NN=C(c3ccc(Cl)cc3)CS2)cc1 | i | i | i | i | -6* | -1.6
CCOC(=O)C1=C(C)N(C)C(=S)NC1c1cccc(Cl)c1Cl (configuration not stated) | i | 21* | i | i | i | -2.6
N=c1c2c(-c3ccccc3)c(-c3ccccc3)n(Cc3ccccc3)c2ncn1CCO | i | i | i | i | i | -8.6*
O=S(=O)(CCN1CCCCC1)Oc1ccc(Cl)cc1Cl | i | i | i | i | i | -0.7
